Source: PubChem BioAssay
HSP90 inh – inhibitors of HSP90 luciferase refolding in rabbit reticulocyte lysate | inhibition, % at 5.6 µM | 290,000 compounds, 0.91% hits | luciferase refolding luminescence, 3 h;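 active means inhibition above the screen-wide mean plus 3 SD, computed separately per campaign, cut at about 16% in these data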;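 further: 0% = DMSO wells and 100% = 60 µM geldanamycin wells; inhibitors lower the luminescence because luciferase stays unfolded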
TRAIL sens C8 – sensitizes caspase-8 expressing cells to TRAIL; AID 624354; 360,000 compounds, 1% hits; inhibition (viability loss, TRAIL sensitization), % at 10 µM; NB7+C8 cells + TRAIL, ATPlite viability luminescence;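 active means compounds causing at least 50% loss of cell viability in the single-dose screen, relative to plate controls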
FLuc inh counter – counter-screen for luciferase assay inhibitors: firefly luciferase inhibition | P08659 | ATPLite firefly luciferase biochemical luminescence, 10 min | inhibition, % at 10 µM | 200,000 compounds, 1.5% hits | AID 1006;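 active means inhibition above about 50% when tested at 10 µM, limit read from the data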
Target sequence (P08659 whole entry, looked up): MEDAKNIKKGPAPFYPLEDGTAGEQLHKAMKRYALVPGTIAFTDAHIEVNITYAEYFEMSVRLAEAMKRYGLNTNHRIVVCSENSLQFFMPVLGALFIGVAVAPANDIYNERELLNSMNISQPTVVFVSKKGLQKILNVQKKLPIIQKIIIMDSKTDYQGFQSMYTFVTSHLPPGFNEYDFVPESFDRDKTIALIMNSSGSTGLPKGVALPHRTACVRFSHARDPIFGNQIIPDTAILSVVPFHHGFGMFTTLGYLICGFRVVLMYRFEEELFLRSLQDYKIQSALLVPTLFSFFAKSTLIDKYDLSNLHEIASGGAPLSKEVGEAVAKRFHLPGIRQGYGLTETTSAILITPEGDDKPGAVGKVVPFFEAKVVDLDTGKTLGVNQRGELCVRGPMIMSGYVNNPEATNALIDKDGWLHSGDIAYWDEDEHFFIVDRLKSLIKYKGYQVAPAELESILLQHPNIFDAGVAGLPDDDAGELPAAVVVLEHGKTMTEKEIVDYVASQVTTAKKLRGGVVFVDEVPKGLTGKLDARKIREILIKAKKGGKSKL
FLuc act counter – affects firefly luciferase, flagging false hits in luciferase stimulation screens. AID 1027. 200,000 tested, under 10 active. activation factor at 10 µM. ATPlite luciferase biochemical, luminescence, 10 min; 0 = ATP-free wells, 1 = DMSO control;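 active means luciferase activation factor, scaled between plate controls, of at least 2 with compound at 10 µM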
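Assay system: Luciferase/luciferin reagent mix; Medium: PBS as buffer for the ATP substrate; Dosing: test compounds dosed from 2 mM stocks in 100% DMSO; Times: 10 min, room temperature; Signal: luminescence from luciferase reaction; Read-out: luciferase activation; Controls: No-ATP low control, compound-free enzyme-plus-ATP high control.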
PPC-1+TRAIL kill – PPC-1 cancer cell killing with TRAIL present; PPC-1 cells + TRAIL, ATPLite viability luminescence; cell killing (% activity), % at 4 µM or 5 µM; 220,000 compounds, 0.41% hits;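 active means cell killing above 50% in the first pass at 4 µM, then a duplicate retest at 5 µM averaging 50% or more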;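 further: plate controls were cells with TRAIL plus DMSO for no effect and medium-only wells lacking cells for full effect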
PPC-1 tox – PPC-1 cell cytotoxicity; shares compounds with PPC-1+TRAIL kill; PPC-1 viability, ATPlite luminescence, overnight; cytotoxicity, % at 5 µM; 1,200 compounds, 50% hits;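 active means reconfirmed compounds whose average cytotoxicity reaches 50% or more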;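 further: 0% = DMSO-treated cells and 100% = wells holding medium but no cells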
Starred values were filed as active, the others as inactive; · = no result shown. An excerpt weighted towards active compounds, which were near 2% of everything screened.

SMILES	HSP90 inh	TRAIL sens C8	FLuc inh counter	FLuc act counter	PPC-1+TRAIL kill	PPC-1 tox
CCOC(=O)C(=CNc1cc(C(F)(F)F)ccc1N1CCOCC1)C(=O)OCC	0	18	·	·	-14	·
Cc1ccc(C(=O)/C=C/Nc2ccccc2C(N)=O)cc1	5	90*	97*	0	93*	93*
Cc1cc(=O)n2nc(N3CCC(C(=O)NCc4ccccc4F)CC3)sc2n1	-4	7	·	·	·	·
Cc1[nH]c2c(C)cccc2c(=O)c1Br	1	38	-9	1.1	20	·
CN1CCN(CCCNC(=O)c2nnc(Cc3c(F)cccc3Cl)o2)CC1	6	3	-2	1	7	16
O=C(Nc1ccccn1)c1ccc2ccccc2n1	5	55*	84*	0.2	38	52*
C/C(=N\OCC(=O)OC(C)C(=O)Nc1ccc(C(N)=O)cc1)c1ccc2c(c1)OCO2 (stereo unspecified)	0	-25	·	·	·	·
O=C(Nc1nsc(-c2ccccc2)n1)c1cccs1	8	51*	79*	0.2	25	34
O=C(Nc1cnc2ccccn2c1=O)c1ccc(Cl)cc1Cl	15	62*	75*	0.3	37	48
COc1cc(N/N=C/c2ccc(N(C)C)cc2)ncn1	16	77*	86*	0.1	69*	69*
CCCN1CCC(NC(=S)Nc2cccc(Cl)c2Cl)CC1	0	4	-7	1.1	0	·
N#C/C(=C\c1ccccn1)c1ccccn1	4	-1	·	·	·	·
CC(C)Sc1nc2ccccc2n2cnnc12	0	-4	·	·	·	·
CCCNC(=O)C1(C)CCCN(Cc2cc(-c3ccccc3)n(C)n2)C1 (stereo unspecified)	·	3	·	·	·	·
CCOC(=O)N=Nc1c2ccccc2c2nc3no[nH]c3nc12	6	96*	-6	1.1	83*	81*
Cc1ccc(C(C)C)cc1C(=O)CC1(O)C(=O)N(C)c2ccccc21 (stereo unspecified)	0	0	-5	1.1	-3	-7
CCc1nnc(NC(=O)CSc2nc3c(cc2C#N)CCC3)s1	-5	64*	21	0.8	65*	69*
CC1=C(C(=O)Nc2ccc(CC(=O)NCc3ccccc3C)cc2)SCCO1	-6	39	·	·	·	·
CN(C)S(=O)(=O)c1ccc(C(=O)Nc2cccc(C(=O)O)c2)cc1	3	2	2	1	6	-7
O=C1c2cccc3c([N+](=O)[O-])ccc(c23)C(=O)N1CCc1ccccn1	-4	44	·	·	24	12
O=C(/C=C/c1ccccc1)Nc1cccc(C(=O)O)c1	89*	81*	92*	0.1	64*	61*
CCCCCCn1c2c(c(=N)c3c1CCC3)CCC2	1	29	-4	1	18	23
O=S1(=O)N[C@H](Cc2ccccc2)COc2cc(N3CC[C@H](O)C3)ccc21	·	13	·	·	·	·
Cc1cccc(NC(=O)c2cnc3ccccn3c2=O)c1	-1	70*	84*	0.2	60*	59*
O=C(C1CCCO1)N(c1cccc(Cl)c1)C1C=CS(=O)(=O)C1 (stereo unspecified)	-2	-6	-2	1	4	12
SMILES	HSP90 inh	TRAIL sens C8	FLuc inh counter	FLuc act counter	PPC-1+TRAIL kill	PPC-1 tox
O=C(Oc1ccc2ccc(O)cc2c1)C1CCCCC1	-2	23	-5	1	-3	·
O=C(CCl)N=c1sccn1Cc1cccc2ccccc12	9	95*	0	1	97*	98*
CCOC(=O)c1[nH]c2ccc(F)cc2c1NC(=O)C1=COCCO1	3	-4	1	1	-1	-7
Cc1ccc(S(=O)(=O)N(C)C)cc1NC(=O)COC(=O)CCC1CCCC1	·	-7	·	·	·	·
O=C(CNc1ccc(Br)cc1)Nc1ccc(S(=O)(=O)N2CCCC2)cc1	·	-2	·	·	·	·
O=C(NC(=S)NCc1ccc(-c2nc3ccccc3s2)cc1)c1ccco1	4	14	-1	1	4	·
O=C1CC(c2ccc3c(c2)OCO3)c2cc3c(cc2N1)OCCO3 (stereo unspecified)	1	-4	-1	1	18	22
CCOC(=O)c1ccccc1NC(=O)/C=C/C(=O)O	0	-2	0	1	-2	·
O=C(CNC(=O)c1ccco1)NCC(=O)OCC(=O)c1ccc(Cl)c([N+](=O)[O-])c1	2	2	·	·	·	·
